Experimental findings from ChEMBL document CHEMBL1157140, “Design and synthesis of trans 2-(furan-2-yl)vinyl heteroaromatic iodides with antitumour activity” (2008) are described below.

The subject of the assay is MCF7. Briefly: Cytotoxicity against human MCF7 cells after 3 days by MTT assay. The class given is functional. As to conditions: MCF7, 72 h. In short, it runs like this:
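MCF7 cells kept in medium with heat-inactivated foetal bovine serum, 2 mM L-alanyl-L-glutamine and penicillin–streptomycin at 37 °C, 5% CO₂. Seeded at 5 × 10³ cells/0.33 cm², then dosed after 24 h at final 0.01–100. Incubated 3 days, then MTT read at 570 nm. Each point averages 8 wells; untreated cells serve as control.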
On the technique in general: Tetrazolium dyes change colour on reduction, which living cells bring about.

As to `Cn1cc[n+](C)c1/C=C/c1ccc(-c2ccccc2Cl)o1`, growth was halved (GI50) at 1380 nM.
With `Cn1cc[n+](C)c1/C=C/c1ccco1` the figure was 100000 nM.
On to `C[n+]1ccccc1/C=C/c1ccco1`, for which growth was halved (GI50) at 70800 nM.
With `C(=C\c1ccco1)/c1cccc(/C=C/c2ccco2)n1` the figure was 2510 nM; with `C[n+]1ccccc1/C=C/c1ccc(-c2ccccc2Cl)o1`, 2240 nM; with `COc1ccc(-c2ccc(/C=C/c3n(C)cc[n+]3C)o2)cc1Cl`, 224 nM.
Consider `COc1ccc(-c2ccc(/C=C/c3ccc4ccccc4[n+]3C)o2)cc1Cl`, for which the GI50 (commonly the concentration giving 50% growth inhibition) was 191 nM.
`C[n+]1c(/C=C/c2ccc(-c3ccc(Cl)cc3[N+](=O)[O-])o2)ccc2ccccc21` gave a GI50 of 1740 nM.
With `Cc1ccc(/C=C/c2n(C)cc[n+]2C)o1` the figure was 33100 nM.
Take `C[n+]1c(/C=C/c2ccc(Br)o2)ccc2ccccc21`: halving of growth (GI50) required 3160 nM.
The value for `Cn1cc[n+](C)c1/C=C/c1ccc(Br)o1` was 39800 nM; that for `Cn1cc[n+](C)c1/C=C/c1ccc(-c2ccc(Br)cc2)o1` was 617 nM.
The value for `C[n+]1ccccc1/C=C/c1ccc(-c2ccc(Cl)cc2)o1` was 219 nM.
The value for `C[n+]1ccccc1/C=C/c1ccc(-c2cc(Cl)ccc2Cl)o1` was 38 nM; that for `Cn1cc[n+](C)c1/C=C/c1ccc(-c2ccc(Cl)cc2)o1` was 631 nM; that for `C[n+]1ccccc1/C=C/c1ccc(-c2cccc(Cl)c2)o1` was 135 nM.
`C[n+]1ccccc1/C=C/c1ccc(-c2ccc(Cl)cc2Cl)o1` had a GI50 of 126 nM.
With `C[n+]1ccccc1/C=C/c1ccc(-c2ccc(Cl)c(Cl)c2)o1` the figure was 380 nM; with `C[n+]1ccccc1/C=C/c1ccc(Br)o1`, 7940 nM; with `C[n+]1c(/C=C/c2ccc(-c3cccc(Cl)c3)o2)ccc2ccccc21`, 57.5 nM.
As to `Cn1cc[n+](C)c1/C=C/c1ccc(-c2cc(Cl)ccc2Cl)o1`, halving of growth (GI50) required 191 nM.
With `C[n+]1c(/C=C/c2ccc(-c3ccc(Cl)cc3)o2)ccc2ccccc21` the figure was 126 nM; with `Cn1cc[n+](C)c1/C=C/c1ccc(-c2cccc(Cl)c2)o1`, 1740 nM.
The value for `COc1ccc(-c2ccc(/C=C/c3cccc[n+]3C)o2)cc1Cl` was 66.1 nM.
Take `C[n+]1ccccc1/C=C/c1ccc(-c2ccc(Br)cc2)o1`: halving of growth (GI50) required 1000 nM.
The value for `C[n+]1ccccc1/C=C/c1ccc(-c2cc(C(F)(F)F)ccc2Cl)o1` was 331 nM.
